In ChEMBL document CHEMBL1629690, “Development of hexadecyloxypropyl tenofovir (CMX157) for treatment of infection caused by wild-type and nucleoside/nucleotide-resistant HIV” (Antimicrob Agents Chemother, 2010):

Columns and labels:
[1] = test system: Human immunodeficiency virus 1; test: Antiviral activity against HIV1 isolate 212 harboring reverse transcriptase L210W/T215Y mutant gene by phenosense assay; type: functional, organism-based; settings: Human immunodeficiency virus 1, isolate 212
Outline: (§1)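 PhenoSense HIV recombinant virus assay: patient-derived HIV-1 with major NRTI resistance mutations tested against increasing drug concentrations to give inhibition curves. EC50 is the concentration giving 50% inhibition. Fold change is the test recombinant EC50 divided by the EC50 of a drug-sensitive wild-type reference virus. Panel of 30 NRTI-resistant isolates plus two wild-type viruses.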

[2] = test system: Human immunodeficiency virus 1; test: Antiviral activity against HIV1 isolate 188 harboring reverse transcriptase T215Y/M184V mutant gene by phenosense assay relative to wild type; type: functional
Outline: (§2)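 Recombinant-virus PhenoSense HIV assay run on a panel of 30 NRTI-resistant HIV-1 mutants and two wild-type viruses. Each virus is tested across increasing drug concentrations to give an inhibition curve and EC50. Fold change is the test recombinant EC50 divided by the EC50 of the drug-sensitive wild-type reference virus.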

[3] = test system: Human immunodeficiency virus 1; test: Antiviral activity against HIV1 isolate 200 harboring reverse transcriptase M41L/L210W/T215Y mutant gene by phenosense assay relative to wild type; type: functional; outline: as §2
[4] = test system: Human immunodeficiency virus 1; test: Antiviral activity against HIV1 isolate 200 harboring reverse transcriptase M41L/L210W/T215Y mutant gene by phenosense assay; type: functional, organism-based; settings: Human immunodeficiency virus 1, isolate 200; outline: as §2
[5] = test system: Human immunodeficiency virus 1; test: Antiviral activity against HIV1 isolate 066 harboring reverse transcriptase 184V mutant gene by phenosense assay; type: functional, organism-based; settings: Human immunodeficiency virus 1, isolate 066; outline: as §2
[6] = test system: Human immunodeficiency virus 1; test: Antiviral activity against HIV1 isolate 204 harboring reverse transcriptase M41L/L210W/T215Y/M184V mutant gene by phenosense assay relative to wild type; type: functional; outline: as §1
[7] = test system: Human immunodeficiency virus 1; test: Antiviral activity against HIV1 isolate 212 harboring reverse transcriptase L210W/T215Y mutant gene by phenosense assay relative to wild type; type: functional; outline: as §1
[8] = test system: Human immunodeficiency virus 1; test: Antiviral activity against HIV1 isolate 069 harboring reverse transcriptase D67E/T69SSG/V75M/M184V/L210W/T215Y mutant gene by phenosense assay; type: functional, organism-based; settings: Human immunodeficiency virus 1, isolate 069; outline: as §2
[9] = test system: Human immunodeficiency virus 1; test: Antiviral activity against HIV1 isolate 185 harboring reverse transcriptase T215Y mutant gene by phenosense assay relative to wild type; type: functional; outline: as §2
[10] = test system: Human immunodeficiency virus 1; test: Antiviral activity against HIV1 isolate 066 harboring reverse transcriptase 184V mutant gene by phenosense assay relative to wild type; type: functional; outline: as §2
[11] = test system: Human immunodeficiency virus 1; test: Antiviral activity against HIV1 isolate 206 harboring reverse transcriptase D67N/K70R mutant gene by phenosense assay relative to wild type; type: functional; outline: as §1
[12] = test system: Human immunodeficiency virus 1; test: Antiviral activity against HIV1 isolate 180 harboring reverse transcriptase K65R mutant gene obtained as site-directed mutant of NL4-3 by phenosense assay; type: functional, organism-based; settings: Human immunodeficiency virus 1, isolate 180; outline: as §2
[13] = test system: Human immunodeficiency virus 1; test: Antiviral activity against HIV1 isolate 056 expressing wild type reverse transcriptase gene by phenosense assay; type: functional, organism-based; settings: Human immunodeficiency virus 1, isolate 056
Outline: (§3)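 In the PhenoSense recombinant virus assay, virus was tested against increasing drug concentrations. EC50 came from the inhibition curve and was compared with a drug-sensitive reference virus.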

[14] = test system: Human immunodeficiency virus 1; test: Antiviral activity against HIV1 isolate 211 harboring reverse transcriptase D67N/K70R/T215F/K219E/M184V mutant gene by phenosense assay; type: functional, organism-based; settings: Human immunodeficiency virus 1, isolate 211; outline: as §1
[15] = test system: Human immunodeficiency virus 1; test: Antiviral activity against HIV1 isolate 204 harboring reverse transcriptase M41L/L210W/T215Y/M184V mutant gene by phenosense assay; type: functional, organism-based; settings: Human immunodeficiency virus 1, isolate 204; outline: as §1
[16] = test system: Human immunodeficiency virus 1; test: Antiviral activity against HIV1 isolate 153 harboring reverse transcriptase L74V mutant gene by phenosense assay; type: functional, organism-based; settings: Human immunodeficiency virus 1, isolate 153; outline: as §2
[17] = test system: Human immunodeficiency virus 1; test: Antiviral activity against HIV1 isolate 060 harboring reverse transcriptase M41L/D67N/K70R/L210W/T215Y/K219E mutant gene by phenosense assay; type: functional, organism-based; settings: Human immunodeficiency virus 1, isolate 060; outline: as §2
[18] = test system: Human immunodeficiency virus 1; test: Antiviral activity against HIV1 isolate 057 expressing wild type reverse transcriptase gene by phenosense assay; type: functional, organism-based; settings: Human immunodeficiency virus 1, isolate 057; outline: as §3
[19] = test system: Human immunodeficiency virus 1; test: Antiviral activity against HIV1 isolate 166 harboring reverse transcriptase L74V mutant gene obtained as site-directed mutant of NL4-3 by phenosense assay; type: functional, organism-based; settings: Human immunodeficiency virus 1, isolate 166; outline: as §2
[20] = test system: Human immunodeficiency virus 1; test: Antiviral activity against HIV1 isolate 188 harboring reverse transcriptase T215Y/M184V mutant gene by phenosense assay; type: functional, organism-based; settings: Human immunodeficiency virus 1, isolate 188; outline: as §2
[21] = test system: Human immunodeficiency virus 1; test: Antiviral activity against HIV1 isolate 162 harboring reverse transcriptase A62V/V75I/F77L/Y115F/F116Y/Q151M/M184V mutant gene by phenosense assay; type: functional, organism-based; settings: Human immunodeficiency virus 1, isolate 162; outline: as §2
[22] = test system: Human immunodeficiency virus 1; test: Antiviral activity against HIV1 isolate 192 harboring reverse transcriptase M41L/T215Y mutant gene by phenosense assay; type: functional, organism-based; settings: Human immunodeficiency virus 1, isolate 192; outline: as §2
[23] = test system: Human immunodeficiency virus 1; test: Antiviral activity against HIV1 isolate 060 harboring reverse transcriptase M41L/D67N/K70R/L210W/T215Y/K219E mutant gene by phenosense assay relative to wild type; type: functional; outline: as §2
[24] = test system: Human immunodeficiency virus 1; test: Antiviral activity against HIV1 isolate 201 harboring reverse transcriptase M41L/L210W/T215Y mutant gene by phenosense assay; type: functional, organism-based; settings: Human immunodeficiency virus 1, isolate 201; outline: as §2
[25] = test system: Human immunodeficiency virus 1; test: Antiviral activity against HIV1 isolate 194 harboring reverse transcriptase M41L/T215Y/M184V mutant gene by phenosense assay relative to wild type; type: functional; outline: as §2
[26] = test system: Human immunodeficiency virus 1; test: Antiviral activity against HIV1 isolate 069 harboring reverse transcriptase D67E/T69SSG/V75M/M184V/L210W/T215Y mutant gene by phenosense assay relative to wild type; type: functional; outline: as §2
[27] = test system: Human immunodeficiency virus 1; test: Antiviral activity against HIV1 isolate 215 harboring reverse transcriptase D67N/K70E mutant gene by phenosense assay; type: functional, organism-based; settings: Human immunodeficiency virus 1, isolate 215; outline: as §1
[28] = test system: Human immunodeficiency virus 1; test: Antiviral activity against HIV1 isolate 201 harboring reverse transcriptase M41L/L210W/T215Y mutant gene by phenosense assay relative to wild type; type: functional; outline: as §1
[29] = test system: Human immunodeficiency virus 1; test: Antiviral activity against HIV1 isolate 215 harboring reverse transcriptase D67N/K70E mutant gene by phenosense assay relative to wild type; type: functional; outline: as §1
[30] = test system: Human immunodeficiency virus 1; test: Antiviral activity against HIV1 isolate 174 harboring reverse transcriptase M184V mutant gene obtained as site-directed mutant of NL4-3 by phenosense assay relative to wild type; type: functional; outline: as §2
[31] = test system: Human immunodeficiency virus 1; test: Antiviral activity against HIV1 isolate 061 harboring reverse transcriptase M41L/D67N/K70R/M184V/L210W/T215Y/K219E mutant gene by phenosense assay; type: functional, organism-based; settings: Human immunodeficiency virus 1, isolate 061; outline: as §2
[32] = test system: Human immunodeficiency virus 1; test: Antiviral activity against HIV1 isolate 203 harboring reverse transcriptase M41L/L210W/T215Y/M184V mutant gene by phenosense assay relative to wild type; type: functional; outline: as §1
[33] = test system: Human immunodeficiency virus 1; test: Antiviral activity against HIV1 isolate 220 harboring reverse transcriptase K70E/M184V mutant gene by phenosense assay relative to wild type; type: functional; outline: as §1
[34] = test system: Human immunodeficiency virus 1; test: Antiviral activity against HIV1 isolate 157 harboring reverse transcriptase L74V/M184V mutant gene by phenosense assay relative to wild type; type: functional; outline: as §2
[35] = test system: Human immunodeficiency virus 1; test: Antiviral activity against HIV1 isolate 067 harboring reverse transcriptase A62V/D67G/T69SVG/V75I/T215I mutant gene by phenosense assay relative to wild type; type: functional; outline: as §2
[36] = test system: Human immunodeficiency virus 1; test: Antiviral activity against HIV1 isolate 185 harboring reverse transcriptase T215Y mutant gene by phenosense assay; type: functional, organism-based; settings: Human immunodeficiency virus 1, isolate 185; outline: as §2

| SMILES | EC50 [1] | fold change (FC) [2] | fold change (FC) [3] | EC50 [4] | EC50 [5] | fold change (FC) [6] | fold change (FC) [7] | EC50 [8] | fold change (FC) [9] | fold change (FC) [10] | fold change (FC) [11] | EC50 [12] | EC50 [13] | EC50 [14] | EC50 [15] | EC50 [16] | EC50 [17] | EC50 [18] | EC50 [19] | EC50 [20] | other results |
| --- | --- | --- | --- | --- | --- | --- | --- | --- | --- | --- | --- | --- | --- | --- | --- | --- | --- | --- | --- | --- | --- |
| Cc1cn([C@H]2C=C[C@@H](CO)O2)c(=O)[nH]c1=O [STAVUDINE] | 940 nM | 1.1 | 2.1 | 1200 nM | 460 nM | 1.8 | 1.6 | 6800 nM | 1.4 | 0.77 | 1.3 | 830 nM | 510 nM | 790 nM | 1100 nM | 600 nM | 2800 nM | 480 nM | 630 nM | 650 nM | EC50 [21]: 4200 nM; EC50 [22]: 840 nM; fold change (FC) [23]: 3.1; EC50 [24]: 1100 nM; fold change (FC) [25]: 1.5; fold change (FC) [26]: 11; EC50 [27]: 560 nM; fold change (FC) [28]: 1.8; fold change (FC) [29]: 0.94; fold change (FC) [30]: 0.68; EC50 [31]: 2400 nM; fold change (FC) [32]: 1.5; fold change (FC) [33]: 0.65; fold change (FC) [34]: 0.71; fold change (FC) [35]: 11; EC50 [36]: 830 nM |
| C[C@H](Cn1cnc2c(N)ncnc21)OCP(=O)(O)O [TENOFOVIR ANHYDROUS] | 1000 nM | 0.81 | 2.8 | 2200 nM | 530 nM | 1 | 1.3 | 3600 nM | 2.4 | 0.69 | 2.6 | 1600 nM | 610 nM | 700 nM | 790 nM | 480 nM | 3600 nM | 650 nM | 540 nM | 620 nM | EC50 [21]: 1100 nM; EC50 [22]: 1400 nM; fold change (FC) [23]: 4; EC50 [24]: 2300 nM; fold change (FC) [25]: 1.3; fold change (FC) [26]: 4.7; EC50 [27]: 740 nM; fold change (FC) [28]: 3; fold change (FC) [29]: 0.96; fold change (FC) [30]: 0.54; EC50 [31]: 2000 nM; fold change (FC) [32]: 0.97; fold change (FC) [33]: 0.61; fold change (FC) [34]: 0.29; fold change (FC) [35]: 22; EC50 [36]: 1800 nM |
| CCCCCCCCCCCCCCCCOCCCOP(=O)(O)CO[C@H](C)Cn1cnc2c(N)ncnc21 [TENOFOVIR EXALIDEX] | 2.8 nM | 0.9 | 3.2 | 6 nM | 1.4 nM | 1.4 | 1.5 | 11 nM | 2.7 | 0.73 | 3 | 4.7 nM | 1.7 nM | 1.9 nM | 2.5 nM | 1.2 nM | 9.6 nM | 1.6 nM | 1.5 nM | 1.7 nM | EC50 [21]: 3.1 nM; EC50 [22]: 3.9 nM; fold change (FC) [23]: 3.3; EC50 [24]: 6.6 nM; fold change (FC) [25]: 1.6; fold change (FC) [26]: 6.1; EC50 [27]: 2.1 nM; fold change (FC) [28]: 3.5; fold change (FC) [29]: 1.2; fold change (FC) [30]: 0.62; EC50 [31]: 6.1 nM; fold change (FC) [32]: 1; fold change (FC) [33]: 0.71; fold change (FC) [34]: 0.36; fold change (FC) [35]: 31; EC50 [36]: 5 nM |
